Source: ChEMBL document CHEMBL1122433, “1-(4-Aminobenzyl)-and 1-(4-aminophenyl)isoquinoline derivatives: synthesis and evaluation as potential irreversible cyclic nucleotide phosphodiesterase inhibitors” (J Med Chem, 1983)

Key:
[1] = target: Phosphodiesterase 1 (Bos taurus, UniProt Q01061+P14100); assay: Inhibitory activity against cyclic nucleotide phosphodiesterase in bovine heart carried out at 37 C with cAMP […] as substrate.; type: tissue-based
Summary of the method: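 Crude bovine heart phosphodiesterase containing protein activator and calcium. Assay used 1 µM cAMP substrate with separation of 5'-AMP on Dowex resin. Time and protein adjusted to keep hydrolysis under 25%. I50 interpolated from at least five inhibition values against log inhibitor concentration (10^-7 to 10^-4 M). Triplicate assays, 3-5 experiments, mean ± standard error.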

[2] = target: T1, Phosphodiesterase 1 (Rattus norvegicus) (UniProt Q63421+Q9EPR9+Q01066); assay: Inhibition of Ca-dependent phosphodiesterase from rat cerebral cortex at 25 uM with 1 uM cGMP, after pre-incubation at 25 uM; type: functional, tissue-based; design: scale not given: the % may be the effect or the level left
Summary of the method: (§1)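 Purified calcium-dependent enzyme from rat cerebral cortex (Sephadex G-200 fraction) preincubated with inhibitor at the stated concentration. It was then diluted 1000-fold and assayed with 1 µM cGMP by polyacrylamide-boronate gel chromatography. Assays ran either without further drug or with drug re-added at the preincubation concentration. Activity was compared with enzyme preincubated without inhibitor.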

[3] = target: T2, Phosphodiesterase 1 (Rattus norvegicus, UniProt Q63421+Q9EPR9+Q01066); assay: Inhibition of Ca-dependent phosphodiesterase from Rat cerebral cortex using 1 uM cGMP; type: tissue-based
Summary of the method: (§2)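 Calcium-dependent enzyme from female Sprague-Dawley rat (200-250 g) cerebral cortex crude extract, taken by Sephadex G-200 gel filtration. Activity measured by polyacrylamide-boronate affinity gel chromatography with 1 µM cAMP or cGMP as substrate. Time and protein adjusted to keep hydrolysis under 25%. I50 interpolated from at least five inhibition values against log inhibitor concentration (10^-7 to 10^-4 M). Triplicate assays, 3-5 experiments, mean ± standard error.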

[4] = target: T1, Phosphodiesterase 1 (Rattus norvegicus); assay: Inhibition of Ca-dependent phosphodiesterase from rat cerebral cortex with 1 uM cGMP without compound, after pre-incubation with 2 or 25 uM (negative control); type: functional, tissue-based; design: scale not given: the % may be the effect or the level left; summary of the method: as §1
[5] = target: T2, Phosphodiesterase 1; assay: Inhibition of Ca-dependent phosphodiesterase from Rat cerebral cortex using 1 uM cAMP; type: tissue-based; summary of the method: as §2
[6] = target: T1, Phosphodiesterase 1 (Rattus norvegicus); assay: Inhibition of Ca-dependent phosphodiesterase from rat cerebral cortex at 2 uM with 1 uM cGMP, after pre-incubation at 2 uM; type: functional, tissue-based; design: scale not given: the % may be the effect or the level left; summary of the method: as §1

Compound | I50 [1] | Activity [2] | I50 [3] | Activity [4] | I50 [5] | Activity [6]
COc1cc2ccnc(-c3ccc(N(CCCl)CCCl)cc3)c2cc1OC | 5.2 µM | 45% | 15 µM | 100% | 7.3 µM | 
COc1cc2ccnc(Cc3ccc(NC(=O)CCl)cc3)c2cc1OC | 3.9 µM |  |  |  |  | 
COc1cc2ccnc(Cc3ccc(N(CCCl)CCCl)cc3)c2cc1OC | 5.3 µM |  |  |  |  | 
COc1cc2ccnc(-c3ccc(NCCCl)cc3)c2cc1OC | 3.5 µM |  | 12 µM | 102% | 2.9 µM | 21%
C=CC(=O)Nc1ccc(-c2nccc3cc(OC)c(OC)cc23)cc1 | 12 µM | 50% | 30 µM | 103% | 10 µM | 
COC(=O)/C=C/C(=O)Nc1ccc(-c2nccc3cc(OC)c(OC)cc23)cc1 | 14 µM | 104% | > 100 µM | 100% | 35 µM | 
COC(=O)/C=C/C(=O)Nc1ccc(Cc2nccc3cc(OC)c(OC)cc23)cc1 | 8 µM |  |  |  |  | 
COc1ccc(Cc2nccc3cc(OC)c(OC)cc23)cc1OC [PAPAVERINE] | 8.8 µM |  | 21 µM |  | 12 µM | 
COC(=O)/C=C\C(=O)Nc1ccc(Cc2nccc3cc(OC)c(OC)cc23)cc1 | 4 µM |  |  |  |  | 
COc1cc2ccnc(Cc3ccc(NCCCl)cc3)c2cc1OC | 4.1 µM |  |  |  |  | 
COc1cc2ccnc(-c3ccc(NC(=O)CCl)cc3)c2cc1OC | 5 µM |  | 6.8 µM | 105% | 2.3 µM | 19%
COc1cc2ccnc(-c3ccc(N)cc3)c2cc1OC | 7.4 µM |  | 2.1 µM | 103% | 3.4 µM | 16%
COc1cc2ccnc(Cc3ccc(N)cc3)c2cc1OC | 7.7 µM |  |  |  |  | 
COC(=O)/C=C\C(=O)Nc1ccc(-c2nccc3cc(OC)c(OC)cc23)cc1 | 5.3 µM |  | 1.1 µM | 99% | 1.7 µM | 14%
C=CC(=O)Nc1ccc(Cc2nccc3cc(OC)c(OC)cc23)cc1 | 10 µM |  |  |  |  | 
